Legend:
[1] = Inhibition of Varicella zoster virus thymidine kinase; set-up: species or system Human alphaherpesvirus 3
Method in brief: (§1)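 Purified recombinant VZV TK (7.75 ng), HSV-1 TK (226 ng) or human cytosolic TK-1 (455 ng) in 50 mM Tris-HCl pH 8.0, 2.5 mM MgCl2, 10 mM DTT, 2.5 mM ATP, 1 mg/mL BSA, 10 mM NaF, with 1 µM final [CH3-3H]dThd substrate. Incubated 30 min at 37 °C with varied compound concentrations; the reaction was linear over this time. Product bound on DE-81 filters, washed, and counted by liquid scintillation. Result reported as IC50.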

[2] = Inhibition of HSV1 thymidine kinase; set-up: species or system Human alphaherpesvirus 1; method in brief: as §1
[3] = target: T1, Thymidine kinase, cytosolic (Homo sapiens, UniProt P04183); assay: Inhibition of human cytosolic thymidine kinase 1; method in brief: as §1
T1 sequence (P04183 whole entry): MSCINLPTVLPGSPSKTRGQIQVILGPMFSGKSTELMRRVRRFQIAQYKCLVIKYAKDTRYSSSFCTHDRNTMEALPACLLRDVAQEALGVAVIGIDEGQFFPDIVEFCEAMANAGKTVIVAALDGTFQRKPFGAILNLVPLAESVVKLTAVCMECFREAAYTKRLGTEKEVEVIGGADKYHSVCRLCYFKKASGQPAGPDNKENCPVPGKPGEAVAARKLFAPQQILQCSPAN

[4] = system: Heart; assay: Biodistribution in NMRI mouse heart assessed as radioactivity after 2 mins; type: ADME, organism-based; conditions: in vivo
Method in brief: (§2)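 Male NMRI mice (37–43 g) given 0.1 mL HPLC-purified tracer (diluted in water for injection, EtOH <5%; 37 MBq/mL for 11C tracer, 3.7 MBq/mL for 18F tracer) via tail vein under ketamine/xylazine ip anaesthesia. Decapitation at 2 or 60 min, n=3 per time point. Organs dissected, weighed, gamma counted. Results given as %ID (cpm organ/total cpm recovered) or SUV. Blood mass taken as 7% of body mass. Mean ± SD.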

[5] = system: Heart; assay: Biodistribution in NMRI mouse heart assessed as radioactivity after 60 mins; type: ADME, organism-based; conditions: in vivo, 1 h; method in brief: as §2
[6] = system: Stomach; assay: Biodistribution in NMRI mouse stomach assessed as radioactivity after 2 mins; type: ADME, organism-based; conditions: in vivo; method in brief: as §2
[7] = system: Stomach; assay: Biodistribution in NMRI mouse stomach assessed as radioactivity after 60 mins; type: ADME, organism-based; conditions: in vivo, 1 h; method in brief: as §2
[8] = system: Intestine; assay: Biodistribution in NMRI mouse intestine assessed as radioactivity after 2 mins; type: ADME, organism-based; conditions: in vivo; method in brief: as §2
[9] = system: Intestine; assay: Biodistribution in NMRI mouse intestine assessed as radioactivity after 60 mins; type: ADME, organism-based; conditions: in vivo, 1 h; method in brief: as §2
[10] = system: Brain; assay: Biodistribution in NMRI mouse brain assessed as radioactivity after 2 mins; type: ADME, organism-based; conditions: in vivo; method in brief: as §2
[11] = system: Brain; assay: Biodistribution in NMRI mouse brain assessed as radioactivity after 60 mins; type: ADME, organism-based; conditions: in vivo, 1 h; method in brief: as §2
[12] = system: Blood; assay: Biodistribution in NMRI mouse blood assessed as radioactivity after 2 mins; type: ADME, organism-based; conditions: in vivo; method in brief: as §2
[13] = system: Blood; assay: Biodistribution in NMRI mouse blood assessed as radioactivity after 60 mins; type: ADME, organism-based; conditions: in vivo, 1 h; method in brief: as §2
[14] = Partition coefficient, log P in 1-octanol and phosphate buffer at pH 7.4; type: physicochemical; conditions: 1-octanol/phosphate buffer
Method in brief: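 HPLC-isolated tracer (about 550 kBq 11C or 185 kBq 18F) partitioned between 1-octanol and 0.025 M phosphate buffer pH 7.4 (2 mL each). Vortexed 2 min at room temperature, centrifuged 1837 g for 5 min. Aliquots of both phases weighed and gamma counted. P calculated as the cpm/mL ratio after density correction; n=6.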

[15] = species on record: Mus musculus; assay: Biodistribution in NMRI mouse urine assessed as radioactivity after 2 mins; type: ADME, organism-based; conditions: in vivo; method in brief: as §2
[16] = species on record: Mus musculus; assay: Biodistribution in NMRI mouse urine assessed as radioactivity after 60 mins; type: ADME, organism-based; conditions: in vivo, 1 h; method in brief: as §2
[17] = system: Kidney; assay: Biodistribution in NMRI mouse kidney assessed as radioactivity after 2 mins; type: ADME, organism-based; conditions: in vivo; method in brief: as §2
[18] = system: Kidney; assay: Biodistribution in NMRI mouse kidney assessed as radioactivity after 60 mins; type: ADME, organism-based; conditions: in vivo, 1 h; method in brief: as §2
[19] = system: Liver; assay: Biodistribution in NMRI mouse liver assessed as radioactivity after 2 mins; type: ADME, organism-based; conditions: in vivo; method in brief: as §2
[20] = system: Liver; assay: Biodistribution in NMRI mouse liver assessed as radioactivity after 60 mins; type: ADME, organism-based; conditions: in vivo, 1 h; method in brief: as §2
[21] = species on record: Mus musculus; assay: Biodistribution in NMRI mouse spleen + pancreas assessed as radioactivity after 2 mins; type: ADME, organism-based; conditions: in vivo; method in brief: as §2
[22] = species on record: Mus musculus; assay: Biodistribution in NMRI mouse spleen + pancreas assessed as radioactivity after 60 mins; type: ADME, organism-based; conditions: in vivo, 1 h; method in brief: as §2
[23] = system: Lung; assay: Biodistribution in NMRI mouse lungs assessed as radioactivity after 2 mins; type: ADME, organism-based; conditions: in vivo; method in brief: as §2
[24] = system: Lung; assay: Biodistribution in NMRI mouse lungs assessed as radioactivity after 60 mins; type: ADME, organism-based; conditions: in vivo, 1 h; method in brief: as §2
[25] = species on record: Mus musculus; assay: Biodistribution in NMRI mouse carcass assessed as radioactivity after 2 mins; type: ADME, organism-based; conditions: in vivo; method in brief: as §2
[26] = species on record: Mus musculus; assay: Biodistribution in NMRI mouse carcass assessed as radioactivity after 60 mins; type: ADME, organism-based; conditions: in vivo, 1 h; method in brief: as §2
[27] = system: Nucleic Acid; assay: Ratio of drug level in plasma to whole blood in mouse assessed as radioactivity at 11.5 MBq, iv after 2 mins; type: ADME, organism-based; conditions: in vivo
Method in brief: (§3)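 Normal mice given about 11.5 MBq of the [18F] tracer iv, killed by decapitation at 2, 10 or 30 min pi (n = 2 per time). Blood was collected into a K2EDTA tube, weighed and gamma-counted, then centrifuged at 1837g for 10 min. Plasma was weighed and counted. Counts were normalised to sample weight and injected dose as %ID/g, and plasma %ID/g was divided by whole-blood %ID/g.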

[28] = system: Nucleic Acid; assay: Ratio of drug level in plasma to whole blood in mouse assessed as radioactivity at 11.5 MBq, iv after 30 mins; type: ADME, organism-based; conditions: in vivo, 0.5 h; method in brief: as §3
[29] = system: Plasma; assay: Metabolic stability in mouse plasma assessed as radioactivity after 2 mins; type: ADME, cell-free
Method in brief: (§4)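 Plasma taken 2, 10 or 30 min after iv 18F tracer in normal mice (n=2 per time point), and urine collected at 60 min by manual bladder voiding. Samples spiked with authentic non-radioactive compound and applied without pretreatment to an Oasis HLB column in-line with a C18 RP-HPLC column. Eluate collected as 1 mL fractions and gamma counted. Result given as intact tracer as % of recovered radioactivity.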

[30] = system: Plasma; assay: Metabolic stability in mouse plasma assessed as radioactivity after 10 mins; type: ADME, cell-free; method in brief: as §4
[31] = system: Plasma; assay: Metabolic stability in mouse plasma assessed as radioactivity after 30 mins; type: ADME, cell-free; conditions: 0.5 h; method in brief: as §4
[32] = Metabolic stability in mouse urine assessed as radioactivity after 1 hr; type: ADME, tissue-based; method in brief: as §4
[33] = system: Blood; assay: Drug uptake in mouse blood assessed as radioactivity at 11.5 MBq after 2 mins; type: ADME, tissue-based
Method in brief: (§5)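 About 11.5 MBq of 18F tracer injected iv into mice. Decapitation at 2, 10 or 30 min, n=2 per time point. Blood collected into K2EDTA tubes, weighed and gamma counted. Plasma separated by centrifugation (1837g, 10 min) and counted. Values given as %ID/g normalised to sample weight and injected dose; plasma/whole-blood ratio also derived.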

[34] = system: Blood; assay: Drug uptake in mouse blood assessed as radioactivity at 11.5 MBq after 10 mins; type: ADME, tissue-based; method in brief: as §5
[35] = system: Blood; assay: Drug uptake in mouse blood assessed as radioactivity at 11.5 MBq after 30 mins; type: ADME, tissue-based; conditions: 0.5 h; method in brief: as §5
[36] = system: Femur; assay: Drug uptake in mouse femur bone assessed as radioactivity at 11.5 MBq after 2 mins; type: ADME, tissue-based; conditions: in vivo
Method in brief: (§6)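 Normal mice given 11.5 MBq of 18F tracer. Killed at 2, 10 or 30 min, two animals per time point. Left and right femur and muscle collected, weighed and gamma counted. Uptake given as %ID/g.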

[37] = system: Femur; assay: Drug uptake in mouse femur bone assessed as radioactivity at 11.5 MBq after 10 mins; type: ADME, tissue-based; conditions: in vivo; method in brief: as §6
[38] = system: Femur; assay: Drug uptake in mouse femur bone assessed as radioactivity at 11.5 MBq after 30 mins; type: ADME, tissue-based; conditions: in vivo, 0.5 h; method in brief: as §6
[39] = system: Nucleic Acid; assay: Ratio of drug level in femur bone to blood in mouse assessed as radioactivity at 11.5 MBq, iv after 30 mins; type: ADME, organism-based; conditions: other tissue, 0.5 h
Method in brief: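 Normal mice injected with 11.5 MBq of the [18F] tracer and killed at 2, 10 or 30 min pi (two animals per time). Left and right femurs were collected, weighed and gamma-counted, and uptake was expressed as %ID/g. Blood %ID/g was reported at the same time points.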

[40] = system: Muscle tissue; assay: Drug uptake in mouse muscle assessed as radioactivity at 11.5 MBq after 2 mins; type: ADME, tissue-based; conditions: in vivo; method in brief: as §6
[41] = system: Muscle tissue; assay: Drug uptake in mouse muscle assessed as radioactivity at 11.5 MBq after 30 mins; type: ADME, tissue-based; conditions: in vivo, 0.5 h; method in brief: as §6
[42] = Drug uptake in LV-VZVTK-IP transduced 293T cells assessed as radioactivity at 185 kBq after 3 hrs; type: ADME, cell-based; conditions: human, hek-293t
Method in brief: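 293T cells stably transduced with lentivirus carrying VZV-tk-IRES-pac (kept in 1 µg/mL puromycin), alongside untransduced control 293T cells. Plated in triplicate at 200 000 cells/well. After 24 h, fresh medium with HPLC-purified tracer added: 1.1 MBq (11C tracer, 0.5 h) or 185 kBq (18F tracer, 3 h), 37 °C. Cells washed with ice-cold PBS and lysed. Gamma counting. Uptake given as % of total radioactivity per mg protein (Bio-Rad assay).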

[43] = system: Nucleic Acid; assay: Ratio of drug level in plasma to whole blood in mouse assessed as radioactivity at 11.5 MBq, iv after 10 mins; type: ADME, organism-based; conditions: in vivo; method in brief: as §3

O=c1nc2oc(-c3ccc(OCCCCCCF)cc3)cc2cn1[C@H]1C[C@H](O)[C@@H](CO)O1
IC50 [1]: 4.1 µM
IC50 [2]: > 500 µM
IC50 [3]: > 500 µM

O=c1nc2oc(-c3ccc(OCC[18F])cc3)cc2cn1[C@H]1C[C@H](O)[C@@H](CO)O1
Drug uptake [4]: 0.3 %ID
Drug uptake [5]: 0.1 %ID
Drug uptake [6]: 1.2 %ID
Drug uptake [7]: 1.1 %ID
Drug uptake [8]: 17.7 %ID
Drug uptake [9]: 44.3 %ID
Drug uptake [10]: 0 %ID
Drug uptake [11]: 0 %ID
Drug uptake [12]: 4.8 %ID
Drug uptake [13]: 1.5 %ID
logD [14]: 1.2
Drug uptake [15]: 11.8 %ID
Drug uptake [16]: 34.8 %ID
Drug uptake [17]: 20.1 %ID
Drug uptake [18]: 1.1 %ID
Drug uptake [19]: 24.7 %ID
Drug uptake [20]: 4.3 %ID
Drug uptake [21]: 1.4 %ID
Drug uptake [22]: 1.1 %ID
Drug uptake [23]: 0.7 %ID
Drug uptake [24]: 0.2 %ID
Drug uptake [25]: 18.3 %ID
Drug uptake [26]: 11.9 %ID
Ratio [27]: 1.39
Ratio [28]: 1.02
Stability [29]: 94.7%
Stability [30]: 82%
Stability [31]: 40.6%
Stability [32]: 91.5%
Drug uptake [33]: 1.57 % ID/g
Drug uptake [34]: 1.42 % ID/g
Drug uptake [35]: 0.63 % ID/g
Drug uptake [36]: 0.57 % ID/g
Drug uptake [37]: 0.66 % ID/g
Drug uptake [38]: 1.25 % ID/g
Ratio [39]: 2
Drug uptake [40]: 0.35 % ID/g
Drug uptake [41]: 0.25 % ID/g
Drug uptake [42]: 76.6 %ID
Ratio [43]: 1.34

From ChEMBL document CHEMBL1138348, “A p-[18F]fluoroethoxyphenyl bicyclic nucleoside analogue as a potential positron emission tomography imaging agent for varicella-zoster virus thymidine kinase gene expression” (J Med Chem, 2007)
